Activity calls are given as the source filed them. The rule behind the calls is not given here.
Assays:
[1] = target: T1, Glucagon-like peptide 1 receptor (Homo sapiens, UniProt P43220); test: Increase in [125I]GLP1 binding to human GLP1 receptor expressed in BHK cells; type: cell-based
In short: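 BHK-cell plasma membranes expressing human GLP-1 receptor with 125I-GLP-1(7–36)amide tracer (50,000 cpm/well) in 25 mM Hepes, 0.1% BSA, pH 7.4; final DMSO 4.4%. Incubated 1 h at 37°C, then vacuum filtration and one wash. Nonspecific binding defined with 1 μM GLP-1; triplicates; curves fitted as one-site competition.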

Mus musculus [2] = species: Mus musculus; test: Induction of 3 mM glucose-induced insulin release in CD1 wild type mouse pancreatic islets at 100 nM; type: functional
In short: (§1)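 Adult CD1 wild-type mouse islets were isolated by collagenase digestion, cultured overnight in RPMI 1640 with 10% newborn calf serum, and perifused the next day. Columns held 30 islets, run at 37 °C and 0.30 ml/min in pH 7.4 Hepes buffer with albumin. After 30 min basal perifusion at 3 mM glucose, glucose was 3 mM from 0–60 min, then 10 mM. Agent was present 10–70 min (final DMSO ≤0.1%). Three groups of 30 islets, mean ± SEM.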

[3] = target: T1, Glucagon-like peptide 1 receptor; test: Agonist activity at human GLP1 receptor expressed in BHK cells assessed as cAMP accumulation; type: functional, cell-based
Mus musculus [4] = species: Mus musculus; test: Induction of 3 mM glucose-induced insulin release in CD1 wild type mouse pancreatic islets at 1000 nM; type: functional; in short: as §1
Mus musculus [5] = species: Mus musculus; test: Induction of 10 mM glucose-induced insulin release in CD1 GLP1 receptor knockout mouse pancreatic islets at 1000 nM; type: functional
In short: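 Islets came from CD1 GLP-1 receptor knockout mice, isolated by collagenase and cultured overnight, then perifused at 37 °C, 0.30 ml/min, 30 islets per column. After 30 min at 3 mM glucose, glucose was 3 mM from 0–30 min, then 10 mM. Agents were present 10–60 min, with DMSO ≤0.1% and a 10 μM imidazoline control. Three groups of 30 islets, mean ± SEM.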

Mus musculus [6] = species: Mus musculus; test: Induction of 10 mM glucose-induced insulin release in CD1 wild type mouse pancreatic islets at 1000 nM; type: functional
In short: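 Islets from adult CD1 mice isolated by collagenase and cultured overnight in RPMI 1640 with 10% newborn calf serum. Groups of 30 islets perifused at 37°C, 0.30 ml/min, in Hepes-bicarbonate buffer with albumin. Glucose 3 mM from 0–60 min, then 10 mM; compound added at 10 min and removed at 70 min. Final DMSO ≤0.1%. Three groups per condition.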

Mus musculus [7] = species: Mus musculus; test: Induction of 10 mM glucose-induced insulin release in CD1 wild type mouse pancreatic islets at 100 nM; type: functional; in short: as §1
Pancreas = test: Induction of 10 mM glucose-induced insulin release in Sprague-Dawley rat pancreas at 10 uM; type: functional, tissue-based
In short: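 Pancreas from male SD rats perfused at 37°C with oxygenated Krebs Ringer containing 0.25% BSA, 4% Dextran T-70 and 2 mM calcium, total flow 1.9 ml/min. Compound (final DMSO 0.25%) given at t = 20–40 min with 10 mM glucose; insulin release followed; two to three experiments, mean ± SD.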

Mus musculus [8] = species: Mus musculus; test: Induction of 10 mM glucose-induced insulin release in CD1 GLP1 receptor knockout mouse pancreatic islets at 100 nM; type: functional
[9] = target: Glucagon receptor (Homo sapiens) (UniProt P47871); test: Agonist activity at human glucagon receptor expressed in BHK cells assessed as cAMP accumulation; type: functional, cell-based
Glucagon receptor (Homo sapiens), sequence (P47871 whole entry): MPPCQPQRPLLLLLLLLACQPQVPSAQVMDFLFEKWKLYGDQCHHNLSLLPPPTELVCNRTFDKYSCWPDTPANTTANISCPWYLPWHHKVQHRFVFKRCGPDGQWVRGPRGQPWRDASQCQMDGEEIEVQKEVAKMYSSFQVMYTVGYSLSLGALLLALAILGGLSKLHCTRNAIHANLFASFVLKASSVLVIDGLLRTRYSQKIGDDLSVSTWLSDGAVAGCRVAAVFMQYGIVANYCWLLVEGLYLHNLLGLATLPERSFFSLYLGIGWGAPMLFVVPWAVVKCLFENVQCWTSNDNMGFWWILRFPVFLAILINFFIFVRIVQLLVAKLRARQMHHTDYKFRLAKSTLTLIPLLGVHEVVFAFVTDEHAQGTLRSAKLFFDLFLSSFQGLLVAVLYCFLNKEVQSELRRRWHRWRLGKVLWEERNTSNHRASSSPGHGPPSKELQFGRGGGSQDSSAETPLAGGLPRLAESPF

[10] = target: T2, Glucagon-like peptide 2 receptor (Homo sapiens) (UniProt O95838); test: Agonist activity at human GLP2 receptor expressed in BHK cells assessed as cAMP accumulation; type: functional, cell-based
T2 sequence (whole entry): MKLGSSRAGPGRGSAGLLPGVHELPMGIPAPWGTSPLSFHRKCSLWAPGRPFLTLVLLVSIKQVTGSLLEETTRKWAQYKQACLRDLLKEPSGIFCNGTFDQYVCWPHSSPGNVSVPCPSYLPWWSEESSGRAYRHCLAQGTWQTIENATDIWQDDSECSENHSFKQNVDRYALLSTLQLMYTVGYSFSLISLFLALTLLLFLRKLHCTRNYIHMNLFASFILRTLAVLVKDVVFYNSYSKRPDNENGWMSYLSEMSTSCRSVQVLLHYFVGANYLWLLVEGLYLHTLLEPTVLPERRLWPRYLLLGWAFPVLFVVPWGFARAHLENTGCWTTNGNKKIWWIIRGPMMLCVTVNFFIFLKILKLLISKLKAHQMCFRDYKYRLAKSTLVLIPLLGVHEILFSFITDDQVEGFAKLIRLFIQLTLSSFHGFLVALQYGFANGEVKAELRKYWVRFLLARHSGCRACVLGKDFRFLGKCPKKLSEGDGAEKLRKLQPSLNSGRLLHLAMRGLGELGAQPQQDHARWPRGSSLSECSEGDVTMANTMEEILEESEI

[11] = target: T3, Gastric inhibitory polypeptide receptor (Homo sapiens) (UniProt P48546); test: Agonist activity at human GIP receptor expressed in BHK cells assessed as cAMP accumulation; type: functional, cell-based
T3 sequence (whole entry): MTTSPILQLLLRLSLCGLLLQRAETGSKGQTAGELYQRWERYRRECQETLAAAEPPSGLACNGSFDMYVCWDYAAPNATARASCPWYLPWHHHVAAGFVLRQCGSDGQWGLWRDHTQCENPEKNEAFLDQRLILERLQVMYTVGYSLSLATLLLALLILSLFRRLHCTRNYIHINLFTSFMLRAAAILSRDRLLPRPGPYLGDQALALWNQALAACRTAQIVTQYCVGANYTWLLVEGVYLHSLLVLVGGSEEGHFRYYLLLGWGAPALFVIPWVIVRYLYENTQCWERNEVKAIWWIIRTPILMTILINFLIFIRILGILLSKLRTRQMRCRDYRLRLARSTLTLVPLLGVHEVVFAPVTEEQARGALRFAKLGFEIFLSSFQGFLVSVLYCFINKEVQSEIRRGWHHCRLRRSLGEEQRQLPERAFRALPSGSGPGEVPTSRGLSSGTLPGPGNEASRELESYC

T1 sequence (P43220 whole entry): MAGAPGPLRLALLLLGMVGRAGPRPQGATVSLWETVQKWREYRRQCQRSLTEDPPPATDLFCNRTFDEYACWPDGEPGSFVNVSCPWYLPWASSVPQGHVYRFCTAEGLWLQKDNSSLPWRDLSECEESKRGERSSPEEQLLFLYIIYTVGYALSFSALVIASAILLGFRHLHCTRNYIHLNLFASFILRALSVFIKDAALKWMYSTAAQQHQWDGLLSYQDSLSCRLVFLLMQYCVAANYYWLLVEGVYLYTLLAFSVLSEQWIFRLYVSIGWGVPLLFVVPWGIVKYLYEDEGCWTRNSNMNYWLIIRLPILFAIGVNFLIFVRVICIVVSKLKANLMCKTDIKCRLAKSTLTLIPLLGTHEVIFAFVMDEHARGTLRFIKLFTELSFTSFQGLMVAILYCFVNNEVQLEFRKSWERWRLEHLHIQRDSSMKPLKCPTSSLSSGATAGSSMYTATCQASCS

SMILES | Activity [1] | Activity (Mus musculus [2]) | EC50 [3] [nM] | Activity (Mus musculus [4]) | Activity (Mus musculus [5]) | Activity (Mus musculus [6]) | Activity (Mus musculus [7]) | Activity (Pancreas) | Activity (Mus musculus [8]) | Activity [9] | Activity [10] | Activity [11]
CC(C)(C)Nc1nc2cc(Cl)c(Cl)cc2nc1S(C)(=O)=O | Active | inactive | 101 | inactive | inactive | Active | inactive | Active | inactive |  |  | 
Cc1cnc(Sc2nc3cc(Cl)c(Cl)cc3nc2C(F)(F)F)s1 | Dose-dependent effect |  | 1400 |  |  |  |  |  |  | inactive | inactive | inactive
CC[C@H](C)[C@H](NC(=O)[C@H](Cc1ccccc1)NC(=O)[C@H](CCC(=O)O)NC(=O)[C@H](CCCCN)NC(=O)[C@H](C)NC(=O)[C@H](C)NC(=O)[C@H](CCC(N)=O)NC(=O)CNC(=O)[C@H](CCC(=O)O)NC(=O)[C@H](CC(C)C)NC(=O)[C@H](Cc1ccc(O)cc1)NC(=O)[C@H](CO)NC(=O)[C@H](CO)NC(=O)[C@@H](NC(=O)[C@H](CC(=O)O)NC(=O)[C@H](CO)NC(=O)[C@@H](NC(=O)[C@H](Cc1ccccc1)NC(=O)[C@@H](NC(=O)CNC(=O)[C@H](CCC(=O)O)NC(=O)[C@H](C)NC(=O)[C@@H](N)Cc1c[nH]cn1)[C@@H](C)O)[C@@H](C)O)C(C)C)C(=O)N[C@@H](C)C(=O)N[C@@H](Cc1c[nH]c2ccccc12)C(=O)N[C@@H](CC(C)C)C(=O)N[C@H](C(=O)N[C@@H](CCCCN)C(=O)NCC(=O)N[C@@H](CCCN=C(N)N)C(=O)NCC(=O)O)C(C)C |  | inactive |  | inactive | inactive |  | Active |  | inactive |  |  | 
